Data taken from ChEMBL document CHEMBL2021791, “Synthesis, structure-activity relationships and biological evaluation of caudatin derivatives as novel anti-hepatitis B virus agents” (Bioorg Med Chem, 2012).

Experiments:
[1] = test system: Hepatitis B virus; test: Antiviral activity against Hepatitis B virus infected in human HepG2(2.2.15) cells assessed as inhibition of viral DNA replication by RT-PCR analysis; format: functional, organism-based
[2] = Cytotoxicity against human HepG2(2.2.15) cells by MTT assay; format: cell-based; details: HepG2(2.2.15) cells
Outline: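 HepG2 2.2.15 cells were exposed to compounds and viability was read by a modified MTT method. CC50 is the concentration giving 50% cytotoxicity. Values are means of at least two experiments.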

[3] = test system: Hepatitis B virus; test: Selectivity ratio of CC50 for human HepG2(2.2.15) cells to IC50 for Hepatitis B virus infected in human HepG2.2.15 cells assessed as suppression of HBsAg secretion; format: cell-based; details: read-out: Ratio CC50/IC50
Outline: (§1)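 The selectivity index was calculated as CC50/IC50. CC50 is MTT cytotoxicity in HepG2 2.2.15 cells. No index was given where a value could not be obtained.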

[4] = test system: Hepatitis B virus; test: Antiviral activity against Hepatitis B virus infected in human HepG2(2.2.15) cells assessed as suppression of HBsAg secretion by ELISA; format: functional, organism-based
[5] = test system: Hepatitis B virus; test: Antiviral activity against Hepatitis B virus infected in human HepG2(2.2.15) cells assessed as suppression of HbeAg secretion by ELISA; format: functional, organism-based
[6] = test system: Hepatitis B virus; test: Selectivity ratio of CC50 for human HepG2(2.2.15) cells to IC50 for Hepatitis B virus infected in human HepG2(2.2.15) cells assessed as inhibition of viral replication; format: cell-based; details: read-out: Ratio CC50/IC50; outline: as §1

With `CC(=O)[C@]1(OC(=O)/C=C/c2ccccc2Cl)CC[C@@]2(O)[C@]1(C)[C@H](OC(=O)/C=C(\C)C(C)C)C[C@@H]1[C@@]3(C)CC[C@H](OC(=O)/C=C/c4ccccc4Cl)CC3=CC[C@]12O` the IC50 [1] was over 148 µM, the CC50 [2] was over 538 µM and the selectivity ratio [3] was 1.6. For the same compound, the IC50 [4] was 599 µM and the IC50 [5] was over 257 µM.
In the case of `COC(=O)COCC(=O)O[C@H]1CC[C@@]2(C)C(=CC[C@]3(O)[C@@H]2C[C@@H](OC(=O)/C=C(\C)C(C)C)[C@@]2(C)[C@]3(O)CC[C@@]2(O)C(C)=O)C1`, the IC50 [1] is reported as over 105 µM, the CC50 [2] is reported as 25.3 µM and the IC50 [4] is reported as 51.6 µM. For the same compound, the IC50 [5] was 78.6 µM.
Work on `CC(=O)[C@]1(O)CC[C@@]2(O)[C@]1(C)[C@H](OC(=O)/C=C(\C)C(C)C)C[C@@H]1[C@@]3(C)CC[C@H](O)C[C@@]34O[C@H]4C[C@]12O` yielded a selectivity ratio [6] of 1.2, an IC50 [1] of 184 µM and a CC50 [2] of 226 µM. It also gave a selectivity ratio [3] of 1.2, an IC50 [4] of 189 µM and an IC50 [5] of 1140 µM.
Compound `CC(=O)[C@]1(O)CC[C@@]2(O)[C@]1(C)[C@H](OC(=O)/C=C(\C)C(C)C)C[C@@H]1[C@@]3(C)CC[C@H](OC(=O)c4ccc(F)nc4)CC3=CC[C@]12O` has a selectivity ratio [6] of 2.9, an IC50 [1] of 4.97 µM and a CC50 [2] of 14.3 µM. For the same compound, the IC50 [4] was 15.6 µM and the IC50 [5] was over 687 µM.
Compound `COCC(=O)O[C@H]1CC[C@@]2(C)C(=CC[C@]3(O)[C@@H]2C[C@@H](OC(=O)/C=C(\C)C(C)C)[C@@]2(C)[C@]3(O)CC[C@@]2(OC(=O)COC)C(C)=O)C1` has a selectivity ratio [6] of over 4.9, an IC50 [1] of 288 µM and a CC50 [2] of over 1400 µM. For the same compound, the selectivity ratio [3] was over 4.2, the IC50 [4] was 331 µM and the IC50 [5] was over 1400 µM.
Compound `COc1cc(C(=O)O[C@H]2CC[C@@]3(C)C(=CC[C@]4(O)[C@@H]3C[C@@H](OC(=O)/C=C(\C)C(C)C)[C@@]3(C)[C@]4(O)CC[C@@]3(O)C(C)=O)C2)on1` has a selectivity ratio [6] of 7.8, an IC50 [1] of 17 µM and a CC50 [2] of 133 µM. It also gave an IC50 [4] of 201 µM and an IC50 [5] of over 1180 µM.
Work on `CC(=O)[C@]1(OC(=O)CCN2C(=O)c3ccccc3C2=O)CC[C@@]2(O)[C@]1(C)[C@H](OC(=O)/C=C(\C)C(C)C)C[C@@H]1[C@@]3(C)CC[C@H](OC(=O)CCN4C(=O)c5ccccc5C4=O)CC3=CC[C@]12O` yielded an IC50 [1] of over 202 µM, a CC50 [2] of over 809 µM and an IC50 [4] of over 809 µM. It also gave an IC50 [5] of over 809 µM.
Compound `CC(=O)[C@]1(O)CC[C@@]2(O)[C@]1(C)[C@H](OC(=O)/C=C(\C)C(C)C)C[C@@H]1[C@@]3(C)CC[C@H](OP(=O)(Oc4ccccc4)Oc4ccccc4)CC3=CC[C@]12O` has an IC50 [1] of over 485 µM, a CC50 [2] of over 1940 µM and an IC50 [4] of over 1940 µM. For the same compound, the IC50 [5] was over 1940 µM.
`C/C(=C\C(=O)O[C@@H]1C[C@@H]2[C@@]3(C)CC[C@H](O)CC3=CC[C@@]2(O)[C@@]2(O)CC[C@@](O)(C(C)O)[C@@]12C)C(C)C` (some centres not stated) showed a selectivity ratio [6] of 1.3, an IC50 [1] of 172 µM and a CC50 [2] of 217 µM. The IC50 [4] was 307 µM and the IC50 [5] was over 1050 µM.
With `CC(=O)[C@]1(O)CC[C@@]2(O)[C@]1(C)[C@H](OC(=O)/C=C(\C)C(C)C)C[C@@H]1[C@@]3(C)CC[C@H](OC(=O)c4cccnc4)CC3=CC[C@]12O` the selectivity ratio [6] was 12.4, the IC50 [1] was 4.05 µM and the CC50 [2] was 50.4 µM. The selectivity ratio [3] was 2.4, the IC50 [4] was 20.8 µM and the IC50 [5] was over 1040 µM.
`COCC(=O)O[C@H]1CC[C@@]2(C)C(=CC[C@]3(O)[C@@H]2C[C@@H](OC(=O)/C=C(\C)C(C)C)[C@@]2(C)[C@]3(O)CC[C@@]2(O)C(C)=O)C1` gave an IC50 [1] of 104 µM, a CC50 [2] of 102 µM and a selectivity ratio [3] of 1.4. The IC50 [4] was 70.4 µM and the IC50 [5] was over 836 µM.
`CC(=O)[C@]1(O)CC[C@@]2(O)[C@]1(C)[C@H](OC(=O)/C=C(\C)C(C)C)C[C@@H]1[C@@]3(C)CC[C@H](OC(=O)c4ccc(Br)cn4)CC3=CC[C@]12O` showed a selectivity ratio [6] of 3.9, an IC50 [1] of 12.5 µM and a CC50 [2] of 48.4 µM. The IC50 [4] was 76.5 µM and the IC50 [5] was over 626 µM.
For `CC(=O)[C@]1(O)CC[C@@]2(O)[C@]1(C)[C@H](OC(=O)/C=C(\C)C(C)C)C[C@@H]1[C@@]3(C)CC[C@H](OC(=O)CC#N)CC3=CC[C@]12O`, the selectivity ratio [6] was 10.5, the IC50 [1] was 7.32 µM and the CC50 [2] was 122 µM. It also gave a selectivity ratio [3] of 1.2, an IC50 [4] of 100 µM and an IC50 [5] of over 161 µM.
Work on `CC(=O)[C@]1(OC(=O)CCCC(=O)O)CC[C@@]2(O)[C@]1(C)[C@H](OC(=O)/C=C(\C)C(C)C)C[C@@H]1[C@@]3(C)CC[C@H](OC(=O)CCCC(=O)O)CC3=CC[C@]12O` yielded an IC50 [1] of over 268 µM, a CC50 [2] of over 268 µM and an IC50 [4] of over 268 µM. It also gave an IC50 [5] of over 268 µM.
`CC(=O)[C@]1(O)CC[C@@]2(O)[C@]1(C)[C@H](OC(=O)/C=C(\C)C(C)C)C[C@@H]1[C@@]3(C)CC[C@H](OC(=O)CCCC(=O)O)CC3=CC[C@]12O` gave a selectivity ratio [6] of 1.1, an IC50 [1] of 289 µM and a CC50 [2] of 310 µM. The IC50 [4] was over 385 µM and the IC50 [5] was over 385 µM.
For `CC(=O)[C@]1(O)CC[C@@]2(O)[C@]1(C)[C@H](OC(=O)/C=C(\C)C(C)C)C[C@@H]1[C@@]3(C)CC[C@H](OC(=O)CN(C)C)CC3=CC[C@]12O`, the selectivity ratio [6] was 3.6, the IC50 [1] was 13.8 µM and the CC50 [2] was 50.5 µM. It also gave an IC50 [4] of 87.2 µM and an IC50 [5] of over 749 µM.
In the case of `CC(=O)[C@]1(OC(=O)CCC(=O)O)CC[C@@]2(O)[C@]1(C)[C@H](OC(=O)/C=C(\C)C(C)C)C[C@@H]1[C@@]3(C)CC[C@H](OC(=O)CCC(=O)O)CC3=CC[C@]12O`, the IC50 [1] is reported as over 241 µM, the CC50 [2] is reported as 483 µM and the IC50 [4] is reported as 653 µM. The IC50 [5] was over 966 µM.
With `CC(=O)[C@]1(OC(=O)/C=C/c2cc(F)cc(F)c2)CC[C@@]2(O)[C@]1(C)[C@H](OC(=O)/C=C(\C)C(C)C)C[C@@H]1[C@@]3(C)CC[C@H](OC(=O)/C=C/c4cc(F)cc(F)c4)CC3=CC[C@]12O` the selectivity ratio [6] was over 8.7, the IC50 [1] was 183 µM and the CC50 [2] was over 1580 µM. It also gave an IC50 [4] of over 1580 µM and an IC50 [5] of over 1580 µM.
In the case of `CC(=O)[C@]1(O)CC[C@@]2(O)[C@]1(C)[C@H](OC(=O)/C=C(\C)C(C)C)C[C@@H]1[C@@]3(C)CC[C@H](OC(=O)CO)CC3=CC[C@]12O`, the IC50 [1] is reported as 219 µM, the CC50 [2] is reported as 136 µM and the IC50 [4] is reported as 192 µM. For the same compound, the IC50 [5] was 147 µM.
Work on `CC(=O)[C@]1(O)CC[C@@]2(O)[C@]1(C)[C@H](OC(=O)/C=C(\C)C(C)C)C[C@@H]1[C@@]3(C)CCC(=O)CC3=CC(=O)[C@]12O` yielded a selectivity ratio [6] of 1.4, an IC50 [1] of 113 µM and a CC50 [2] of 155 µM. It also gave an IC50 [4] of 205 µM and an IC50 [5] of over 1630 µM.
For `CC(=O)[C@]1(O)CC[C@@]2(O)[C@]1(C)[C@H](OC(=O)/C=C(\C)C(C)C)C[C@@H]1[C@@]3(C)CC[C@H](OC(=O)Cc4ccncc4)CC3=CC[C@]12O`, the IC50 [1] was over 414 µM, the CC50 [2] was 39.9 µM and the IC50 [4] was 19.7 µM. The IC50 [5] was over 32.8 µM.
With `COP(=O)(OC)O[C@H]1CC[C@@]2(C)C(=CC[C@]3(O)[C@@H]2C[C@@H](OC(=O)/C=C(\C)C(C)C)[C@@]2(C)[C@]3(O)CC[C@@]2(O)C(C)=O)C1` the selectivity ratio [6] was 5.3, the IC50 [1] was 105 µM and the CC50 [2] was 560 µM. The IC50 [4] was over 1750 µM and the IC50 [5] was over 1750 µM.
With `CC(=O)[C@]1(O)CC[C@@]2(O)[C@]1(C)[C@H](OC(=O)/C=C(\C)C(C)C)C[C@@H]1[C@@]3(C)CC[C@H](OC(=O)c4ccnn4C)CC3=CC[C@]12O` the selectivity ratio [6] was 3.6, the IC50 [1] was 2.82 µM and the CC50 [2] was 10.1 µM. The IC50 [4] was 14.5 µM and the IC50 [5] was over 721 µM.
